Measured values from different studies.
Each line is one published result; the experiments were not run side by side.

Cc1nc(-c2cnc(NC(C)C)n(C)c2=O)ccc1Oc1ccnc(-c2cnn(C)c2)c1  half-life (female mouse, plasma; oral, 30 mg/kg, single dose): 15.3 h
CCc1ccc(Cc2cc([C@@H]3O[C@H](CO)[C@@H](O)[C@H](O)[C@H]3O)cc3c2CCC3)cc1  half-life (male C57BL/6 mouse, plasma; oral, 1 mg/kg): 3 h
COc1ccc(C(O)COc2ccc(-c3csc(-c4ccc(OCC(O)c5ccc(OC)c(OC)c5)cc4)n3)cc2)cc1OC (stereo not shown)  half-life (C57BL/6 mouse, plasma; intravenous, 3 mg/kg): 3 h
Cc1ccc2cncc(N3CCc4c(cc(Cn5ccnc5)cc4-c4cn(C)nc4C(F)(F)F)C3=O)c2c1  half-life (male CD-1 mouse, plasma; intravenous, 3 mg/kg): 1.5 h
Cn1cnc2c(F)c(Nc3ccc(Br)cc3Cl)c(C(=O)NOCCO)cc21  half-life (nude mouse, tumour; oral, 10 mg/kg, single dose, tumour-bearing): 3.7 h
CN1CCC[C@H](CN2c3ccccc3Sc3ccccc32)C1.Cl  half-life (mouse, plasma; oral, 64 mg/kg, single dose): 4.37 h
CCc1cc(OC)c2nccc(N3CCc4c(cc(Cn5ccnc5)cc4-c4cn(C)nc4C(F)(F)F)C3=O)c2c1  half-life (male CD-1 mouse, plasma; oral, 50 mg/kg): 1.1 h
CC[C@H](C)[C@@H]1NC(=O)[C@@](C)(NC(=O)[C@H](CCCNC(=N)N)NC(=O)[C@H](CC(C)C)NC(=O)[C@@H](NC(=O)[C@H](CCC(N)=O)NC(=O)[C@H](CC(C)C)NC(C)=O)[C@@H](C)O)CCCC=CCCC[C@@](C)(C(=O)N[C@@H](CC(C)C)C(=O)N[C@@H](Cc2ccc3ccccc3c2)C(N)=O)NC(=O)[C@H](CCCNC(=N)N)NC(=O)[C@H](CCC(N)=O)NC1=O  half-life (male BALB/c mouse, plasma; intravenous, 5 mg/kg): 1.4 h
CC(C)(C)c1ccc(O)c(CN(Cc2cc(C(C)(C)C)ccc2O)C2CCC(NC(N)=O)CC2)c1 (stereo not shown)  half-life (male C57BL/6 mouse, plasma; intraperitoneal, 25 mg/kg, single dose): 2.4 h
CC=Cc1ccc(O)c(OC)c1  half-life (mouse, plasma; intranasal, 100 mg/kg): 0.302 h
